Data: ChEMBL document CHEMBL3588850, “Multivalent Amino Sugars to Recognize Different TAR RNA Conformations” (Medchemcomm, 2014)
pIC50: −log10 of the molar value. The source made the active and inactive calls. The rule behind the calls is not given here.

What was measured:
[1] = system: Human immunodeficiency virus 1; experiment: Induction of thermal stability changes in wild type HIV1 TAR RNA assessed as change in melting temperature using 1 molar equivalents of compound pre-incubated for 4 hrs at pH 6.8 at 4 degC before test by UV thermal denaturation assay
[2] = system: Human immunodeficiency virus 1; experiment: Induction of thermal stability changes in HIV1 TAR RNA U3 bulge mutant assessed as change in melting temperature using 1 molar equivalents of compound pre-incubated for 4 hrs at pH 6.8 at 4 degC before test by UV thermal denaturation assay
In short: (§1)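 TAR RNA mutants at 1 μM/strand mixed with 1 or 2 molar equivalents of ligand in 100 mM KCl, 10 mM SC, 0.5 mM EDTA, pH 6.8, then held 4 h at 4 °C. Absorbance at 260 nm in 1 cm cuvettes, 15–100 °C, heating 0.3 °C/min. Tm taken from first-derivative plots and compared with the no-ligand sample.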

[3] = system: Human immunodeficiency virus 1; experiment: Induction of thermal stability changes in HIV1 TAR RNA tetraloop mutant assessed as change in melting temperature using 1 molar equivalents of compound pre-incubated for 4 hrs at pH 6.8 at 4 degC before test by UV thermal denaturation assay; in short: as §1
[4] = system: Human immunodeficiency virus 1; experiment: Induction of thermal stability changes in HIV1 TAR RNA bulgeless mutant assessed as change in melting temperature using 1 molar equivalents of compound pre-incubated for 4 hrs at pH 6.8 at 4 degC before test by UV thermal denaturation assay; in short: as §1
[5] = system: Human immunodeficiency virus 1; experiment: Induction of thermal stability changes in HIV1 TAR RNA bulgeless tetraloop mutant assessed as change in melting temperature using 1 molar equivalents of compound pre-incubated for 4 hrs at pH 6.8 at 4 degC before test by UV thermal denaturation assay; in short: as §1
[6] = system: Human immunodeficiency virus 1; experiment: Induction of thermal stability changes in wild type HIV1 TAR RNA assessed as change in melting temperature using 2 molar equivalents of compound pre-incubated for 4 hrs at pH 6.8 at 4 degC before test by UV thermal denaturation assay
[7] = system: Human immunodeficiency virus 1; experiment: Induction of thermal stability changes in HIV1 TAR RNA U3 bulge mutant assessed as change in melting temperature using 2 molar equivalents of compound pre-incubated for 4 hrs at pH 6.8 at 4 degC before test by UV thermal denaturation assay; in short: as §1
[8] = system: Human immunodeficiency virus 1; experiment: Induction of thermal stability changes in HIV1 TAR RNA tetraloop mutant assessed as change in melting temperature using 2 molar equivalents of compound pre-incubated for 4 hrs at pH 6.8 at 4 degC before test by UV thermal denaturation assay; in short: as §1
Nucleic Acid [9] = experiment: Binding affinity to wild type HIV1 TAR RNA at pH 6.8 by ethidium bromide displacement assay; type: nucleic-acid assay, Human immunodeficiency virus 1
In short: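 TAR RNA (200 nM/strand) and EtBr (5 μM) in 100 mM KCl, 10 mM SC, 0.5 mM EDTA, pH 6.8, titrated with ligand aliquots (at most 4% v/v). Fluorescence excited at 545 nm and read at 610 nm. IC50 is the ligand concentration that displaces 50% of EtBr, taken from a sigmoidal fit of fraction displaced versus log ligand concentration.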

Nucleic Acid [10] = experiment: Binding affinity to HIV1 TAR RNA bulgeless mutant at pH 6.8 by ethidium bromide displacement assay; type: nucleic-acid assay, Human immunodeficiency virus 1
In short: (§2)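 Synthetic 2′-ACE-protected TAR RNA, deprotected, heated 98 °C 5 min, then ice-cooled 15 min. TAR RNA at 200 nM/strand with ethidium bromide 5 μM in 100 mM KCl, 10 mM SC, 0.5 mM EDTA, pH 6.8. Ligand added stepwise, ≤4% v/v. Excitation 545 nm, emission 580–660 nm, intensity at 610 nm normalized. IC50 from sigmoidal fit of fraction EtBr displaced vs log ligand; association constants from Scatchard analysis.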

Nucleic Acid [11] = experiment: Binding affinity to HIV1 TAR RNA tetraloop mutant at pH 6.8 by ethidium bromide displacement assay; type: nucleic-acid assay, Human immunodeficiency virus 1; in short: as §2
Nucleic Acid [12] = experiment: Binding affinity to HIV1 TAR RNA bulgeless tetraloop mutant at pH 6.8 by ethidium bromide displacement assay; type: nucleic-acid assay, Human immunodeficiency virus 1; in short: as §2
Nucleic Acid [13] = experiment: Binding affinity to HIV1 TAR RNA bulgeless mutant assessed as association constant at pH 6.8 by ethidium bromide displacement assay based Scatchard analysis method; type: nucleic-acid assay; conditions: Human immunodeficiency virus 1; in short: as §2
Nucleic Acid [14] = experiment: Binding affinity to HIV1 TAR RNA bulgeless tetraloop mutant assessed as association constant at pH 6.8 by ethidium bromide displacement assay based Scatchard analysis method; type: nucleic-acid assay; conditions: Human immunodeficiency virus 1; in short: as §2
Nucleic Acid [15] = experiment: Induction of conformational changes in wild type HIV1 TAR RNA assessed as changes in 210 to 220 nm region using 1 molar equivalents of compound at pH 6.8 by CD spectroscopy; type: nucleic-acid assay; conditions: Human immunodeficiency virus 1
Nucleic Acid [16] = experiment: Induction of conformational changes in wild type HIV1 TAR RNA assessed as increase in intensity in 265 nm region using 1 molar equivalents of compound at pH 6.8 by CD spectroscopy; type: nucleic-acid assay; conditions: Human immunodeficiency virus 1
Nucleic Acid [17] = experiment: Induction of conformational changes in HIV1 TAR RNA bulgeless mutant assessed as induction of red shift in CD spectra region using 1 molar equivalents of compound at pH 6.8 by CD spectroscopy; type: nucleic-acid assay; conditions: Human immunodeficiency virus 1
In short: (§3)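 Spectra recorded before and after adding 1 molar equivalent ligand (≤1% v/v, in buffer). Scan 325–200 nm at 500 nm/min, 1 nm bandwidth, 1 cm cuvette, 20 °C. Each spectrum is the average of 10 scans; ΔCD plotted.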

Nucleic Acid [18] = experiment: Induction of conformational changes in HIV1 TAR RNA tetraloop mutant assessed as induction of red shift in CD spectra region using 1 molar equivalents of compound at pH 6.8 by CD spectroscopy; type: nucleic-acid assay; conditions: Human immunodeficiency virus 1; in short: as §3
Nucleic Acid [19] = experiment: Induction of conformational changes in HIV1 TAR RNA bulgeless tetraloop mutant assessed as induction of red shift in CD spectra region using 1 molar equivalents of compound at pH 6.8 by CD spectroscopy; type: nucleic-acid assay; conditions: Human immunodeficiency virus 1; in short: as §3
Nucleic Acid [20] = experiment: Induction of conformational changes in HIV1 TAR RNA U3 bulge mutant assessed as induction of red shift in CD spectra region using 1 molar equivalents of compound at pH 6.8 by CD spectroscopy; type: nucleic-acid assay; conditions: Human immunodeficiency virus 1; in short: as §3
Nucleic Acid [21] = experiment: Induction of conformational changes in HIV1 TAR RNA bulgeless mutant assessed as changes in 260 to 270 nm region using 1 molar equivalents of compound at pH 6.8 by CD spectroscopy; type: nucleic-acid assay; conditions: Human immunodeficiency virus 1; in short: as §3
Nucleic Acid [22] = experiment: Induction of conformational changes in HIV1 TAR RNA tetraloop mutant assessed as changes in 260 to 270 nm region using 1 molar equivalents of compound at pH 6.8 by CD spectroscopy; type: nucleic-acid assay; conditions: Human immunodeficiency virus 1; in short: as §3
Nucleic Acid [23] = experiment: Induction of conformational changes in HIV1 TAR RNA bulgeless tetraloop mutant assessed as changes in 260 to 270 nm region using 1 molar equivalents of compound at pH 6.8 by CD spectroscopy; type: nucleic-acid assay; conditions: Human immunodeficiency virus 1; in short: as §3
Nucleic Acid [24] = experiment: Induction of conformational changes in HIV1 TAR RNA U3 bulge mutant aassessed as changes in 260 to 270 nm region using 1 molar equivalents of compound at pH 6.8 by CD spectroscopy; type: nucleic-acid assay; conditions: Human immunodeficiency virus 1; in short: as §3
Nucleic Acid [25] = experiment: Induction of conformational changes in HIV1 TAR RNA bulgeless mutant assessed as changes in 210 to 220 nm region using 1 molar equivalents of compound at pH 6.8 by CD spectroscopy; type: nucleic-acid assay; conditions: Human immunodeficiency virus 1; in short: as §3
Nucleic Acid [26] = experiment: Induction of conformational changes in HIV1 TAR RNA tetraloop mutant assessed as changes in 210 to 220 nm region using 1 molar equivalents of compound at pH 6.8 by CD spectroscopy; type: nucleic-acid assay; conditions: Human immunodeficiency virus 1; in short: as §3
Nucleic Acid [27] = experiment: Induction of conformational changes in HIV1 TAR RNA bulgeless tetraloop mutant assessed as changes in 210 to 220 nm region using 1 molar equivalents of compound at pH 6.8 by CD spectroscopy; type: nucleic-acid assay; conditions: Human immunodeficiency virus 1; in short: as §3
Nucleic Acid [28] = experiment: Induction of conformational changes in HIV1 TAR RNA U3 bulge mutant aassessed as changes in 210 to 220 nm region using 1 molar equivalents of compound at pH 6.8 by CD spectroscopy; type: nucleic-acid assay; conditions: Human immunodeficiency virus 1; in short: as §3
Nucleic Acid [29] = experiment: Binding affinity to HIV1 TAR RNA U3 bulge mutant at pH 6.8 by ethidium bromide displacement assay; type: nucleic-acid assay, Human immunodeficiency virus 1; in short: as §2
Nucleic Acid [30] = experiment: Binding affinity to wild type HIV1 TAR RNA assessed as association constant at pH 6.8 by ethidium bromide displacement assay based Scatchard analysis method; type: nucleic-acid assay; conditions: Human immunodeficiency virus 1
In short: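 Ethidium bromide displacement: 5 μM EtBr with TAR RNA at 200 nM/strand (under 20% of EtBr bound) in 100 mM KCl, 10 mM SC, 0.5 mM EDTA, pH 6.8. Ligand added in concentrated aliquots, at most 4% v/v. Excitation 545 nm, emission 580–660 nm, intensity at 610 nm. Association constant obtained by Scatchard analysis of the titration data.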

Nucleic Acid [31] = experiment: Binding affinity to HIV1 TAR RNA tetraloop mutant assessed as association constant at pH 6.8 by ethidium bromide displacement assay based Scatchard analysis method; type: nucleic-acid assay; conditions: Human immunodeficiency virus 1; in short: as §2
Nucleic Acid [32] = experiment: Binding affinity to HIV1 TAR RNA U3 bulge mutant at assessed as association constant at pH 6.8 by ethidium bromide displacement assay based Scatchard analysis method; type: nucleic-acid assay; conditions: Human immunodeficiency virus 1; in short: as §2
Nucleic Acid [33] = experiment: Binding affinity to wild type HIV1 TAR RNA assessed as induction of chemical shifts changes of GH1 and UH3 regions by NMR spectroscopy; type: nucleic-acid assay; conditions: Human immunodeficiency virus 1
In short: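 Imino-region 1D 1H jump-return echo spectra recorded at 298 K on an 850 MHz instrument with a cryoprobe, with increasing amounts of ligand added.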

Nucleic Acid [34] = experiment: Binding affinity to HIV1 TAR RNA tetraloop mutant assessed as induction of imino chemical shifts changes by NMR spectroscopy; type: nucleic-acid assay; conditions: Human immunodeficiency virus 1

NC[C@@H]1O[C@H](O[C@H]2[C@@H](O)[C@H](O[C@@H]3[C@@H](O)[C@H](N)C[C@H](N)[C@H]3O[C@H]3O[C@H](CN)[C@@H](O)[C@H](O)[C@H]3N)O[C@@H]2CO)[C@H](N)[C@@H](O)[C@@H]1O [FRAMYCETIN]
ΔTm [1]: 0.2 °C
ΔTm [2]: 0 °C
ΔTm [3]: 1 °C
ΔTm [4]: 1 °C
ΔTm [5]: 0 °C
ΔTm [6]: 0.5 °C
ΔTm [7]: 1 °C
ΔTm [8]: 1 °C
pIC50 (Nucleic Acid [9]): 6.42
pIC50 (Nucleic Acid [10]): 6.82
pIC50 (Nucleic Acid [11]): 6.16
pIC50 (Nucleic Acid [12]): 6.72
K (Nucleic Acid [13]): 3 ×10⁷ /M
K (Nucleic Acid [14]): 1.6 ×10⁷ /M

NC[C@@H]1O[C@H](O[C@H]2[C@@H](O)[C@H](O[C@@H]3[C@@H](O)[C@H](N)C[C@H](N)[C@H]3O[C@H]3O[C@H](CN)[C@@H](O)[C@H](O)[C@H]3N)O[C@@H]2Cn2cc(COCc3cn(C[C@H]4O[C@@H](O[C@@H]5[C@@H](O)[C@H](N)C[C@H](N)[C@H]5O[C@H]5O[C@H](CN)[C@@H](O)[C@H](O)[C@H]5N)[C@H](O)[C@@H]4O[C@H]4O[C@@H](CN)[C@@H](O)[C@H](O)[C@H]4N)nn3)nn2)[C@H](N)[C@@H](O)[C@@H]1O
Activity (Nucleic Acid [15]): Active
Activity (Nucleic Acid [16]): inactive
Activity (Nucleic Acid [17]): Active
Activity (Nucleic Acid [18]): Active
Activity (Nucleic Acid [19]): Active
Activity (Nucleic Acid [20]): Active
Activity (Nucleic Acid [21]): Active
Activity (Nucleic Acid [22]): Active
Activity (Nucleic Acid [23]): Active
Activity (Nucleic Acid [24]): Active
Activity (Nucleic Acid [25]): inactive
Activity (Nucleic Acid [26]): inactive
Activity (Nucleic Acid [27]): inactive
Activity (Nucleic Acid [28]): Active
ΔTm [1]: 10.2 °C
ΔTm [2]: 8.5 °C
ΔTm [3]: 6 °C
ΔTm [4]: 5 °C
ΔTm [5]: > 5 °C
pIC50 (Nucleic Acid [9]): 6.95
pIC50 (Nucleic Acid [11]): 6.81
pIC50 (Nucleic Acid [12]): 6.91
pIC50 (Nucleic Acid [29]): 6.73
K (Nucleic Acid [30]): 1.2 ×10⁸ /M
K (Nucleic Acid [13]): 7.5 ×10⁷ /M
K (Nucleic Acid [31]): 2.7 ×10⁷ /M
K (Nucleic Acid [14]): 2.3 ×10⁸ /M
K (Nucleic Acid [32]): 1.6 ×10⁷ /M
Activity (Nucleic Acid [33]): Dose-dependent effect
Activity (Nucleic Acid [34]): Active
